Data from publication PMC6393846 (Future Microbiology, 2019).
In brackets after ≈: the same amount, converted by molar mass.

What was measured:
S. epidermidis = experiment: Antibiotics combined with plantaricins, summary statements; type: cell-based, Staphylococcus epidermidis; conditions: summary in abstract/discussion; PlnEF with antibiotic; strain not specified
Summary of the method: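 Broth microdilution with S. epidermidis grown overnight in LB at 37 °C with shaking and adjusted by viable count. Twofold antibiotic series: vancomycin and teicoplanin 0.097–50 μg/ml, gentamicin 0.0097–5 μg/ml, tetracycline 0.016–8 μg/ml. Each well also held a fixed paired plantaricin at 12.5 or 6.25 μM, each partner peptide equimolar. MIC/MBC read after 20 h.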

[1] = system: S. epidermidis 126 (hGISE clinical isolate); experiment: Broth microdilution MIC/MBC, clinical isolate; type: cell-based, Staphylococcus epidermidis; conditions: for MIC: Staphylococcus epidermidis
[2] = system: Staphylococcus epidermidis ATCC 12228; experiment: microbe, parasite or virus in culture; conditions: ATCC12228
[3] = system: Staphylococcus epidermidis ATCC 12228; conditions: for reduction of the MIC of the antibiotic in the presence of PlnJK: 12.5 μM PlnJK with antibiotic versus antibiotic alone
[4] = 12.5 μM PlnEF with antibiotic versus antibiotic alone

| reduction of the MIC of the antibiotic in the presence of PlnEF [1, 4] | MIC [1] | MIC [2] | reduction of the MIC of the antibiotic in the presence of PlnJK [3] | reduction of the MIC of the antibiotic in the presence of PlnEF [3, 4] | Compound | enhancement of the effects of the antibiotic by plantaricin (S. epidermidis) | reduction of the MBC of the antibiotic in the presence of PlnEF [1, 4] | MBC [2] |
| --- | --- | --- | --- | --- | --- | --- | --- | --- |
| 500 fold | > 5 µg/mL | 0.31 µg/mL (≈ 0.649 µM) | approximately sevenfold | – | CNC(C)C1CCC(N)C(OC2C(N)CC(N)C(OC3OCC(C)(O)C(NC)C3O)C2O)O1 (stereo not drawn) [Gentamicin] | > 500 fold | 260 fold | – |
| 125 fold | ≥ 2 µg/mL | – | – | 500 fold | CN(C)[C@@H]1C(O)=C(C(N)=O)C(=O)[C@@]2(O)C(O)=C3C(=O)c4c(O)cccc4[C@@](C)(O)[C@H]3C[C@@H]12 [Tetracycline] | > 500 fold | – | – |
| – | – | 3.1 µg/mL (≈ 2.14 µM) | – | – | CN[C@H](CC(C)C)C(=O)N[C@H]1C(=O)N[C@@H](CC(N)=O)C(=O)N[C@H]2C(=O)N[C@H]3C(=O)N[C@H](C(=O)N[C@H](C(=O)O)c4cc(O)cc(O)c4-c4cc3ccc4O)[C@H](O)c3ccc(c(Cl)c3)Oc3cc2cc(c3O[C@@H]2O[C@H](CO)[C@@H](O)[C@H](O)[C@H]2O[C@H]2C[C@](C)(N)[C@H](O)[C@H](C)O2)Oc2ccc(cc2Cl)[C@H]1O [Vancomycin] | > 30 fold | – | 6.25 µg/mL (≈ 4.31 µM) |
| – | – | – | twofold | – | Teicoplanin | > 30 fold | – | – |
